Screening results as filed in PubChem BioAssay.
Only some compounds are listed: those with a hit (about 6.8% of all), similar ones and a draw of the others.
ALR inh: inhibitors of human sulfhydryl oxidase ALR; P55789; purified ALR, DTT oxidation, H2O2 HRP-luminol luminescence; inhibition, % (test concentration not listed); actives 3.8% (n = 290,000); AID 485317;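 active = mean replicate inhibition above about 79%, with every replicate also reaching it, limit read from the data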
Target sequence (P55789 whole entry, looked up): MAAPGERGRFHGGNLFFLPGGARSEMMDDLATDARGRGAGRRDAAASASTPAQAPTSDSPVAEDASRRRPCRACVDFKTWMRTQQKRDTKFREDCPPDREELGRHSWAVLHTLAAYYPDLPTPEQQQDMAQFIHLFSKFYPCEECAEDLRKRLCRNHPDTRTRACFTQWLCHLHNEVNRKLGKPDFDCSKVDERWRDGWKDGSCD
HSF1 inh: HSF1 inhibition; actives 0.77% (n = 300,000); AID 2098; NIH3T3-HGL HSE-luciferase, MG132-induced, luminescence 8 h; stronger effect = lower value; activity change, negative = inhibition, % at 7.5 µM (by protocol);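 active = more than half of replicate wells show activity change below -50%, luminescence cut by over half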;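 also: luciferase reports HSF-1 transcriptional activity via heat shock element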
PHOSPHO1 inh: inhibitors of human PHOSPHO1 phosphatase. inhibition, % at 13.3 µM. actives 1.1% (n = 290,000). AID 1565. recombinant PHOSPHO1, absorbance phosphatase assay. Q8TCT1; in the data active = inhibition above about 60%
Target sequence (Q8TCT1 whole entry, looked up): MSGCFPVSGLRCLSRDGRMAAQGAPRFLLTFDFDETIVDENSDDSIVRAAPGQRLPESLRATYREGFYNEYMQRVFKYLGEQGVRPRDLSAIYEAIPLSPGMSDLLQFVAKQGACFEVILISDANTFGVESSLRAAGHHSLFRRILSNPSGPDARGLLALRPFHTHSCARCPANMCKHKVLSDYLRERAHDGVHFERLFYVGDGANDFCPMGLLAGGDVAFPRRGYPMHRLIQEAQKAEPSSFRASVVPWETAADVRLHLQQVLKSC
core dimer inh: blocks dimerization of HCV core protein. inhibition, % at 5 µM. actives 0.33% (n = 300,000). AID 1899. TR-FRET GST/Flag-core106 dimerization, 1536-well;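 active = inhibition above the mean of all tested compounds plus 3 SD, set per screening campaign, cut at about 45% in these data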
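System: GST/Flag-tagged HCV core106 proteins. Incubation: compound-protein-antibody incubation 4 h at 22.5 °C. Technique: HTRF with 340 nm excitation, 617/671 nm emission. Medium: KF-containing HEPES buffer, pH 7.45, DTT, CHAPS, BSA. Read-out: inhibition (%) from 671 over 617 nm ratio. Also added: Eu(K)-anti-GST 90 ng/mL plus XL665-anti-Flag 1 µg/mL.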
AI-2 QS modul: modulates the Vibrio harveyi AI-2 quorum sensing system. actives 0.4% (n = 300,000). Vibrio harveyi JMH597 AI-2 luminescence/OD600 ratio, 9 h; stronger effect = lower value; strain lacks LuxN and CqsS sensors; 0 = neutral-control median. activity change, % at 7.5 µM; in the data active = activity change below about -75%, passing the limit was not always enough;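 also: luminescence divided by OD600 gain over 9 h not by final OD600 alone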
HSF1 activator: increases HSF-1 driven luciferase reporter signal; NIH3T3-HGL HSF-1 luciferase reporter, MG132, 8 h; 100% = twice DMSO control signal; actives 1.7% (n = 300,000); activation, % at 9 µM;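 active = mean replicate activation of at least 50% with a set share of replicates each reaching 50%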
Of the large screens only hits and unclear results are named; the others gave an inactive call.

Nc1c(S(=O)(=O)c2ccccc2)c2nc3ccccc3nc2n1Cc1ccco1	none (no result: ALR inh)
Cc1ccc(-c2nn(-c3ccccc3)cc2C=C2C(=O)CC(C)(C)CC2=O)cc1	none
CCN(CC)CCOC(=O)c1ccc(NC(=O)CCCN2C(=O)/C(=C/c3cccs3)SC2=S)cc1	none (no result: core dimer inh)
O=C(NC(=S)Nc1cccc(F)c1)c1cccc([N+](=O)[O-])c1	none
COC(=O)Nc1nnc(-c2ccncc2)s1	PHOSPHO1 inh 62
CCN(CC)c1ccc(NC(=S)Nc2ccc(F)cc2)cc1	none (no result: ALR inh, core dimer inh)
Cc1cc(N)n(-c2ccc(C(=O)O)cc2)n1	HSF1 inh -67
O=C(CNC(=O)c1cccc(Br)c1)N/N=C/c1ccc2c(c1)OCO2	none (no result: ALR inh)
Cc1occc1C(=O)NCc1ccccn1	ALR inh 82
CC(=O)Nc1cccc(/C(C)=N/Nc2nc3ccccc3s2)c1	ALR inh 98
Cc1nn(CC(=O)Nc2ccc3c(c2)nc(CCN2CCCCC2)n3C)c(=O)c2ccccc12	HSF1 activator 53 (no result: ALR inh)
CN1C(=O)SC(Nc2cccc3ccccc23)C1=O (stereo unspecified)	ALR inh 90
Cc1cc(Cc2cc(C)c(N)cc2C)c(C)cc1N	ALR inh 97.0
COc1ccc(-n2nc(C)cc2Nc2ccccc2C(=O)O)cc1	ALR inh 99
COc1ccc(CNC(=O)CN2CCN(c3ccccc3O)CC2)cc1OC	none
CCOc1ccc(NC(=O)CN(C)C(=O)CCN2C(=O)C3CC=CCC3C2=O)cc1OCC (stereo unspecified)	none (no result: HSF1 inh, PHOSPHO1 inh, core dimer inh, AI-2 QS modul, HSF1 activator)
CCOC(=O)N/N=C\c1ccc([N+](=O)[O-])s1	none
CC1CCN(C(=O)CCNC(=O)Cn2cnc3sc4c(c3c2=O)CCCC4)CC1	none
CC(=O)NS(=O)(=O)c1ccc(NC(=O)c2ccc3c(c2)C(=O)N(CCC(C)C)C3=O)cc1	ALR inh 92
CC(C)NC(=O)c1onc(CSc2cccc3ccccc23)c1C(=O)O	ALR inh 98
CCOC(=O)CS(=O)(=O)c1nc(-c2ccccc2)cc(C(F)(F)F)n1	ALR inh 98, HSF1 activator 137
CCCCC1(C)OC(=O)C(=Cc2ccc(-c3ccc(Cl)c(C(=O)O)c3)o2)C(=O)O1 (stereo unspecified)	ALR inh 98.1, PHOSPHO1 inh 85.9
COC(=O)c1cn(NC(=O)CCC2CCCC2)c(=O)c2ccccc12	HSF1 inh -77
CCN(CC)c1ccc(CNc2nc3ccccc3n2CC)cc1	ALR inh 99
COc1cc(N2CCOCC2)ccc1C=C(C#N)C#N	none (no result: ALR inh)
CCN(C(=O)CSc1nnc(-c2ccc(F)cc2)n1C)C1CCS(=O)(=O)C1 (stereo unspecified)	none (no result: HSF1 inh, PHOSPHO1 inh, core dimer inh, AI-2 QS modul, HSF1 activator)
CCOC(=O)c1c(NC(=O)COc2ccccc2OCC)sc2c1CC(C)(C)NC2(C)C	none (no result: PHOSPHO1 inh)
Cc1ccc(C(C)C)cc1S(=O)(=O)Nc1cccnc1	none
CCC1COCCS(=O)(=O)N1Cc1ccc(F)cc1 (stereo unspecified)	none
COc1ccccc1-c1n[nH]c(=S)n1N	none
CN(CC(=O)NCCN1CCN(c2ccccc2)CC1)S(=O)(=O)c1ccc2c(c1)CCC(=O)N2	ALR inh 98
Cc1ccc(S(=O)(=O)NC(=O)NCC2CCN(S(=O)(=O)c3ccccc3)CC2)cc1	none
C/C(=N\NC(=O)CCCNc1cccc(C)c1)c1ccncc1	ALR inh 93
CCCCOc1ccc(CSc2nc(C)[nH]c2[N+](=O)[O-])cc1[N+](=O)[O-]	ALR inh 99, PHOSPHO1 inh 61
CSc1ncccc1C(=O)NNc1cc(Cl)ccc1Cl	none (no result: PHOSPHO1 inh)
Cc1ccc(NC(=O)CSCc2cc(=O)n3nc(C4CC4)sc3n2)cc1	ALR inh 98.9
Oc1cc(NCc2cccnc2)ccc1-c1nc2ccccc2o1	HSF1 activator 59
Cc1cc2c(cc1C)-c1c(ssc1=Nc1ccc(S(N)(=O)=O)cc1)C(C)(C)N2	none
COc1ccc(NC(=O)N2CCCc3ccccc32)cc1OC	none
O=C1CC(c2ccc(O)cc2)Oc2cc(O)cc(O)c21 (stereo unspecified)	ALR inh 99.0
Fc1ccc(NC(=S)N2CCCc3ccccc32)cc1	ALR inh 89, PHOSPHO1 inh 95
Cc1ccccc1Nc1nnc(SCc2cc([N+](=O)[O-])cc3c2OCOC3)s1	PHOSPHO1 inh 90, HSF1 activator 56
O=C(N/N=C/C=C/c1ccco1)/C(=C/c1ccccc1)NC(=O)c1ccccc1	core dimer inh 47
CCOc1ccc(NC(=S)NNC(=O)c2ccc(Br)cc2)cc1	none
Cn1cccc1C(=O)OCc1csc(-c2ccccc2)n1	ALR inh 96, PHOSPHO1 inh 100, HSF1 activator 63
CCOc1ccc(N2C(=O)CN(CC(=O)OC)C2=S)cc1	none
Cc1cc(C)n(-c2ccc(C(=O)O)cc2)n1	none
O=C(O)c1ccc(NC(=O)c2ccc(Cl)cc2)c(NC(=O)c2ccc(Cl)cc2)c1	none
O=C(CN(Cc1ccccc1Cl)C(=O)c1csnn1)NCc1ccccc1	none
Cc1cc(NC2CCCCC2)nc(NCc2ccccc2)n1	none
CN(C)c1ccc(NC(=O)CN2CCc3ccccc3C2)cc1	ALR inh 99 (no result: AI-2 QS modul)
O=[N+]([O-])c1cc(Br)c(O)c(C=Nc2ccc(N3CCOCC3)cc2)c1	none
CN(c1ccccc1)S(=O)(=O)c1cccc(C(=O)OCC(=O)NCc2ccco2)c1	PHOSPHO1 inh 65.8
CC1(C)CC(=O)C(C2C3=C(CC(C)(C)CC3=O)Oc3ccccc32)=C(O)C1 (stereo unspecified)	none
Cn1c2ccccc2c2ncn(CCC3=CCCCC3)c(=O)c21	HSF1 activator 61
CC(C)C(=O)N1CCC(n2nccc2NC(=O)CCc2ccccc2)CC1	none
COc1ccc(N2CCN(C(=S)Nc3ccc(F)cc3)CC2)cc1	none
COc1ccc(C(CC(=O)NCc2ccccc2)Sc2n[nH]c(-c3ccccc3)n2)cc1 (stereo unspecified)	none
CCOC(=O)c1cnn(-c2nc(C)nc3sc4c(c23)CCC4)c1N	none (no result: ALR inh, HSF1 inh, core dimer inh, AI-2 QS modul, HSF1 activator)
CC(C)(C)c1ccc(OCC(=O)NNC(=S)NC(=O)c2ccccc2[N+](=O)[O-])c(Br)c1	ALR inh 92
COc1cc(-c2nn3c(Cc4ccccc4)nnc3s2)cc(OC)c1OC	PHOSPHO1 inh 77
Cc1cc(C)nc(SCCn2c(N3CCOCC3)nc3c2c(=O)[nH]c(=O)n3C)n1	none
COc1cccc(C(=O)N2CCCC(Nc3ccc(C)c(C)c3)C2)c1 (stereo unspecified)	ALR inh 98
CSCC[C@H](N)C(=O)N1CCC(C(=O)N[C@@H](C)C(=O)NCc2ccc(F)cc2)CC1	none
Cc1cccc(NC(=O)c2sc3nc(-c4ccccc4)cn3c2C)n1	none
